Published values collected from several papers.
Lines come from different studies, so protocols differ.
Route: oral

SMILES	host	sample	dose	notes	bioavailability [%]
CC(C)[C@@H](CS(=O)(=O)C(C)C)N1C(=O)[C@@](C)(CC(=O)O)C[C@H](c2cccc(Cl)c2)[C@H]1c1ccc(Cl)cc1	FVB mouse	plasma	20 mg/kg	single dose	16
C=CCn1c(=O)c2cnc(Nc3ccc(N4CCN(C)CC4)cc3)nc2n1-c1ccc2c(n1)[C@@](O)(CC)CC2	mouse	plasma	60 mg/kg		98
COCC(=O)N1CCc2[nH]c3c(Cl)c(Cl)ccc3c2[C@@H]1C	C57BL/6 mouse	blood	20 mg/kg		12.5
OCc1ccc(-c2nn(Cc3ccccc3)c3ccccc23)o1	male CD-1 mouse	plasma	10 mg/kg		11
Cc1nc2ccc(OCc3ccc(C(F)(F)F)cc3)cc2[nH]1	male BALB/c mouse	plasma	10 mg/kg		35
Cc1cc(-c2ccnc3[nH]cc(F)c23)cc(F)c1[C@@]1(O)[C@H](C)CN(C2CCS(=O)(=O)CC2)C[C@@H]1C	male CD-1 mouse	plasma	3 mg/kg		37.7
Oc1ccc([C@@H]2Oc3ccc(O)cc3[C@@H]3CCC[C@@H]32)cc1	male C57BL/6 mouse	plasma	10 mg/kg		14
Cc1ccc(OCC(=O)N[C@@H](Cc2c[nH]c3ccccc23)C(=O)OC(C)C)cc1	male Sprague-Dawley mouse	plasma	20 mg/kg		39
Cc1cc(-c2ccnc3[nH]cc(F)c23)cc(F)c1[C@@]1(O)[C@H](C)CN(C(=O)CN)C[C@@H]1C	male CD-1 mouse	plasma	3 mg/kg		30.7
O=C1CCC(N2Cc3cc(C4CCN(Cc5ccccc5)CC4)ccc3C2=O)C(=O)N1 (centres unmarked)	male CD-1 mouse	plasma	3 mg/kg		63.8
NCc1ccc(-c2nn(Cc3ccccc3)c3ccccc23)o1	male CD-1 mouse	plasma	10 mg/kg		34
FC(F)(F)CN1CC(n2cc(Oc3ccn4nc(Cl)cc4n3)cn2)C1	FVB mouse	blood		single dose	46
CN(C)C(=O)c1cc2cnc(Nc3ccc(-c4ccc5c(=O)cc(N6CCOCC6)oc5c4)cc3)nc2n1C1CCCC1.Cl	BALB/c mouse	plasma	20 mg/kg		29
CCOC(=O)C1=C(CN2CCC[C@@H]2C(=O)Nc2ccc(B(O)O)cc2)NC(c2nccs2)=N[C@H]1c1ccc(F)cc1Br	CD-1 mouse	plasma	10 mg/kg		10.4
